Calls of active or inactive are those of the source.
How the values were obtained:
[1] = target: Myeloid differentiation primary response protein MyD88 (Homo sapiens) (UniProt Q99836); assay: Binding affinity to recombinant MyD88 (unknown origin) by surface plasmon resonance analysis
[2] = target: Fibroblast growth factor receptor 2 (Homo sapiens) (UniProt P21802); assay: Inhibition of wild-type human partial length FGFR2 (D457 to E769 residues) expressed in bacterial expression system at 1 uM by Kinomescan method
Outline: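 Binding-competition screen on the KINOMEscan platform, run by the provider, with the test compound at 1 μM. Readout is percent of control: (test signal − positive control signal)/(negative control signal − positive control signal) × 100. The DMSO negative control is set as 100% Ctrl and a control compound as 0% Ctrl. Lower values mean stronger hits.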

[3] = target: Serine/threonine-protein kinase STK11 (Homo sapiens) (UniProt Q15831); assay: Inhibition of wild-type human full length LKB1 (M1 to Q433 residues) expressed in bacterial expression system at 1 uM by Kinomescan method
Outline: (§1)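 KINOMEscan competition binding screen at 1 μM compound. Results reported as % of control = (test − positive control)/(DMSO negative control − positive control) × 100, where lower values mean stronger hits.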

[4] = target: MAP/microtubule affinity-regulating kinase 3 (Homo sapiens) (UniProt P27448); assay: Inhibition of wild-type human full length MARK3 (M1 to L729 residues) expressed in bacterial expression system at 1 uM by Kinomescan method; outline: as §1
[5] = target: Dual specificity mitogen-activated protein kinase kinase 2 (Homo sapiens) (UniProt P36507); assay: Inhibition of wild-type human full length MEK2 (M1 to V400 residues) expressed in mammalian expression system at 1 uM by Kinomescan method; outline: as §1
[6] = target: Testis-specific serine/threonine-protein kinase 1 (Homo sapiens) (UniProt Q9BXA7); assay: Inhibition of wild-type human full length TSSK1B (M1 to Q367 residues) expressed in bacterial expression system at 1 uM by Kinomescan method; outline: as §1
Chain of Testis-specific serine/threonine-protein kinase 1 (Homo sapiens) (Q9BXA7 whole entry, the tested form may be a part): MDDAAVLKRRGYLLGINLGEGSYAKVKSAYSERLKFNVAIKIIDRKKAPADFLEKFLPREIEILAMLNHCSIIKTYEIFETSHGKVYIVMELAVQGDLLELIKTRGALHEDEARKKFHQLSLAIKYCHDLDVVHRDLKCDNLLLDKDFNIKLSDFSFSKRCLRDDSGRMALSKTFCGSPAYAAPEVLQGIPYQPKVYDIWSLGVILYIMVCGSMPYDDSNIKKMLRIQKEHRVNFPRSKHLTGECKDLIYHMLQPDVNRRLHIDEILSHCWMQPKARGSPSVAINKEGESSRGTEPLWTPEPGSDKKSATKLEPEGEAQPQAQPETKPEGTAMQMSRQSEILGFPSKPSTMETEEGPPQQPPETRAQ

Chain of Dual specificity mitogen-activated protein kinase kinase 2 (Homo sapiens) (P36507 whole entry, the tested form may be a part): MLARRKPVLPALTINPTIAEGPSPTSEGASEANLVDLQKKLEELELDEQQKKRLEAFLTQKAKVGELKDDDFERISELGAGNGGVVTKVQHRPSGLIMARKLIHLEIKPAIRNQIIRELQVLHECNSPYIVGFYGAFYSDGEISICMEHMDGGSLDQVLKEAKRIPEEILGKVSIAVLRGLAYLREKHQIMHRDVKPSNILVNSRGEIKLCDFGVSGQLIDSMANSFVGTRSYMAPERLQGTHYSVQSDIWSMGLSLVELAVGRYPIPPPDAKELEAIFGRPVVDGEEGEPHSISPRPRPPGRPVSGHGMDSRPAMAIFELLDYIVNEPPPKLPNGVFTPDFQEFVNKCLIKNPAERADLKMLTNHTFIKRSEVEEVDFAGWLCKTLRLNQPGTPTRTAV
Chain of Myeloid differentiation primary response protein MyD88 (Homo sapiens) (Q99836 whole entry, the tested form may be a part): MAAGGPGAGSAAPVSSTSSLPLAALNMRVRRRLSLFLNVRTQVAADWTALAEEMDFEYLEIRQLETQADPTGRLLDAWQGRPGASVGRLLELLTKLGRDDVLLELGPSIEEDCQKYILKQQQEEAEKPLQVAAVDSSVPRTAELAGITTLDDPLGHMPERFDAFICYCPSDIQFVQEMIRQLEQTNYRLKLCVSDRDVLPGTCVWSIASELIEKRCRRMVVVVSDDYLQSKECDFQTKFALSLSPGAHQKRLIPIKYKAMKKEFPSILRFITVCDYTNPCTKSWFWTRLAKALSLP
Chain of MAP/microtubule affinity-regulating kinase 3 (Homo sapiens) (P27448 whole entry, looked up, the tested form may be a part): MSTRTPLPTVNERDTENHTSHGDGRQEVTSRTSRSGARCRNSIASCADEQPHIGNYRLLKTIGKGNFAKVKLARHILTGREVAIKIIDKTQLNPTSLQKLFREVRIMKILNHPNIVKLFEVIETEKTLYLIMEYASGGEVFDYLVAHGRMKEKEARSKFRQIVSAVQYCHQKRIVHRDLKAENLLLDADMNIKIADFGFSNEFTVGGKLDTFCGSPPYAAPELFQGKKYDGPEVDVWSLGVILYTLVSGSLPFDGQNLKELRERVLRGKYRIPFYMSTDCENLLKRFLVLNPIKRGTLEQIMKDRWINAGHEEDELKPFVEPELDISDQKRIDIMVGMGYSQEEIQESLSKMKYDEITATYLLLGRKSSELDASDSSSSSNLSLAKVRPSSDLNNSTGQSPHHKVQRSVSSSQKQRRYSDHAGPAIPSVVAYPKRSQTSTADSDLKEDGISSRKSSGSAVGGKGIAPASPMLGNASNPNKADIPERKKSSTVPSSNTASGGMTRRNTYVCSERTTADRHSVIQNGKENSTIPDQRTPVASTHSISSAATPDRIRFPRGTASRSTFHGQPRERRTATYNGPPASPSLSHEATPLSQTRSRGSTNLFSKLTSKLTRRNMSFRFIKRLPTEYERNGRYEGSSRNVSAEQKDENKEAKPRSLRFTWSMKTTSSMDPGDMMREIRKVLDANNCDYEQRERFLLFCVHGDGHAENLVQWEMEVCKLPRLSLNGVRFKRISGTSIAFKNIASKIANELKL
Chain of Fibroblast growth factor receptor 2 (Homo sapiens) (P21802 22-821 limits assumed): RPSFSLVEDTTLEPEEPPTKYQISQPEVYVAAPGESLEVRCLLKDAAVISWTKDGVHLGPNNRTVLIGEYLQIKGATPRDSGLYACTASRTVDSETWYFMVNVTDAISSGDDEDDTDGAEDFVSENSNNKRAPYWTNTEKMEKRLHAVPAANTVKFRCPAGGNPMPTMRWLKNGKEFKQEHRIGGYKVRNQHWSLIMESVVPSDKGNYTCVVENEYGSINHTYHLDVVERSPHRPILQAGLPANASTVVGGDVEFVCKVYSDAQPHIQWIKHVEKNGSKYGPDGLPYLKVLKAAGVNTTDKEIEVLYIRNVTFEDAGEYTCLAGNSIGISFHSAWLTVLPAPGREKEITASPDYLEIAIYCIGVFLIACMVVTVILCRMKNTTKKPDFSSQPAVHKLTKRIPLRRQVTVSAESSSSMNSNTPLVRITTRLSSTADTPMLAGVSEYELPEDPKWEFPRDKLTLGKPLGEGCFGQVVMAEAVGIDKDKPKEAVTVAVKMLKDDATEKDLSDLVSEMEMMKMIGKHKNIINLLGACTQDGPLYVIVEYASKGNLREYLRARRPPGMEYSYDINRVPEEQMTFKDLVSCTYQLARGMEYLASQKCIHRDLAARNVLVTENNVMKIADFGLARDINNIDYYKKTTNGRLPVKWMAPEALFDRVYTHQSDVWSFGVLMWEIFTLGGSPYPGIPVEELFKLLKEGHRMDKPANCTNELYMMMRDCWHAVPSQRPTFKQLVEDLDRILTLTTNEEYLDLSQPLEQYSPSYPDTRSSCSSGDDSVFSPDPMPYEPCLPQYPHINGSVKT
Chain of Serine/threonine-protein kinase STK11 (Homo sapiens) (Q15831 whole entry, the tested form may be a part): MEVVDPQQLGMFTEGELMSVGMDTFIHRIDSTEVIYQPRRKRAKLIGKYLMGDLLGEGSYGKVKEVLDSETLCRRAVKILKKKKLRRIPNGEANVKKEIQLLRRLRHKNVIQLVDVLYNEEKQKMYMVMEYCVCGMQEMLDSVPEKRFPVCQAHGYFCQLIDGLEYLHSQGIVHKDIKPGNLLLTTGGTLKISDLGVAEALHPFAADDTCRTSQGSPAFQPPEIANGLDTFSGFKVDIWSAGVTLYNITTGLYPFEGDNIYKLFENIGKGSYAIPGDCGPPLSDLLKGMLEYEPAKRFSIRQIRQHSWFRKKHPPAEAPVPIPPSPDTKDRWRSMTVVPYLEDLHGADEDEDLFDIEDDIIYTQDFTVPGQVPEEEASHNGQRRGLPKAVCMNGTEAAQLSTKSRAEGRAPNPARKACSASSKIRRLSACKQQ

O=C(Nc1ccc2[nH]nc(-c3ccc4[nH]ccc4c3)c2c1)c1c(Cl)cccc1Cl
inactive: Activity [1] | inhibition [2] | inhibition [3] | inhibition [4] | inhibition [5] | inhibition [6]

Source: ChEMBL document CHEMBL4304739, “Discovery of 3-(Indol-5-yl)-indazole Derivatives as Novel Myeloid Differentiation Protein 2/Toll-like Receptor 4 Antagonists for Treatment of Acute Lung Injury” (J Med Chem, 2019)
